Data from ChEMBL document CHEMBL1914395, “Design, synthesis, and biological evaluation of callophycin A and analogues as potential chemopreventive and anticancer agents” (Bioorg Med Chem, 2011).

What was measured:
Aromatase = target: T1, Aromatase (Homo sapiens, UniProt P11511); assay: Inhibition of aromatase at 50 uM after 10 mins preincubation by plate reader relative to control
T1 sequence (P11511 whole entry): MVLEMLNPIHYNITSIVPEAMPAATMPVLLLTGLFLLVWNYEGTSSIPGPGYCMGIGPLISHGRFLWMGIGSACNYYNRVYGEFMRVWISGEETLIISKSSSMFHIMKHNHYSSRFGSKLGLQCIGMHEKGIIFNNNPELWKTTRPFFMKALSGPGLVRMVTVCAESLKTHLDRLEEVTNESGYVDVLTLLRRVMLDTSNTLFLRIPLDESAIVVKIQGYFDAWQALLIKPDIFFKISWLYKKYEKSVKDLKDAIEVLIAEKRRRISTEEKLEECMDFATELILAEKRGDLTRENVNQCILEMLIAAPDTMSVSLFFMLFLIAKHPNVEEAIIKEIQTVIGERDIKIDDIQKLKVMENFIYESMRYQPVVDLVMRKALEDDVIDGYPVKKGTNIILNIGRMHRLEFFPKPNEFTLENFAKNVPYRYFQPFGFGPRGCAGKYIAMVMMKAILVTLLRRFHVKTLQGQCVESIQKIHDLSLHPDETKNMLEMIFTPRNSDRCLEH
Method in brief: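 CYP19 enzyme. Compound pre-incubated 10 min with an NADPH-regenerating system (NADP+, glucose 6-phosphate, G6PDH, MgCl2, albumin) in 50 mM potassium phosphate pH 7.4. Enzyme and 0.4 μM dibenzylfluorescein substrate then added, 30 min at 37 °C. Quenched with 2 N NaOH and incubated a further 2 h at 37 °C. Fluorescence read at ex 485/em 530 nm. Compound tested at 50 μM.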

MCF7 [1] = assay: Antiproliferative activity against human MCF7 cells assessed as survival at 50 uM after 72 hrs by SRB assay relative to control; format: functional; settings: MCF7, 72 h, read-out: Survival
Method in brief: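 MCF7 cells (1 × 10^4 per well) were plated onto compound and kept at 37°C, 5% CO2 for 72 h. Cells were fixed in 10% TCA for 30 min and stained with 0.4% SRB in 1% acetic acid for 30 min. Bound dye was dissolved in 10 mM Tris (pH 10.0) and read at 515 nm. Survival is given as % of DMSO-treated controls, screened at 50 μM.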

[2] = target: NAD(P)H dehydrogenase [quinone] 1 (Mus musculus) (UniProt Q64669); assay: Induction of quinone reductase 1 activity in mouse Hepa-1c1c7 cells at 50 uM by MTT assay relative to untreated control; format: cell-based
Method in brief: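 Hepa 1c1c7 murine hepatoma cells treated with compound at 50 μM. QR1 measured by NADPH-dependent, menadiol-mediated reduction of MTT to formazan. Protein measured by crystal violet staining of identical plates. Specific activity is nmol formazan per mg protein per min. Induction ratio is treated versus DMSO-treated control.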

[3] = Inhibition of TNF-alpha-induced NFkappaB activation in human HEK293 cells after 6 hrs by luciferase assay; format: cell-based; settings: HEK293, 6 h
Method in brief: (§1)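 Cells incubated 6 h with TNFα plus test compound, then luciferase activity measured. Results expressed as percent of TNFα-treated control. Screening concentration 50 μM.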

[4] = target: T2, Nitric oxide synthase, inducible (Mus musculus) (UniProt P29477); assay: Inhibition of iNOS-mediated nitric oxide production in LPS-stimulated mouse RAW 264.7 cells at 50 uM pretreated 15 mins before LPS challenge measured after 20 hrs relative to control; format: cell-based
T2 sequence (whole entry): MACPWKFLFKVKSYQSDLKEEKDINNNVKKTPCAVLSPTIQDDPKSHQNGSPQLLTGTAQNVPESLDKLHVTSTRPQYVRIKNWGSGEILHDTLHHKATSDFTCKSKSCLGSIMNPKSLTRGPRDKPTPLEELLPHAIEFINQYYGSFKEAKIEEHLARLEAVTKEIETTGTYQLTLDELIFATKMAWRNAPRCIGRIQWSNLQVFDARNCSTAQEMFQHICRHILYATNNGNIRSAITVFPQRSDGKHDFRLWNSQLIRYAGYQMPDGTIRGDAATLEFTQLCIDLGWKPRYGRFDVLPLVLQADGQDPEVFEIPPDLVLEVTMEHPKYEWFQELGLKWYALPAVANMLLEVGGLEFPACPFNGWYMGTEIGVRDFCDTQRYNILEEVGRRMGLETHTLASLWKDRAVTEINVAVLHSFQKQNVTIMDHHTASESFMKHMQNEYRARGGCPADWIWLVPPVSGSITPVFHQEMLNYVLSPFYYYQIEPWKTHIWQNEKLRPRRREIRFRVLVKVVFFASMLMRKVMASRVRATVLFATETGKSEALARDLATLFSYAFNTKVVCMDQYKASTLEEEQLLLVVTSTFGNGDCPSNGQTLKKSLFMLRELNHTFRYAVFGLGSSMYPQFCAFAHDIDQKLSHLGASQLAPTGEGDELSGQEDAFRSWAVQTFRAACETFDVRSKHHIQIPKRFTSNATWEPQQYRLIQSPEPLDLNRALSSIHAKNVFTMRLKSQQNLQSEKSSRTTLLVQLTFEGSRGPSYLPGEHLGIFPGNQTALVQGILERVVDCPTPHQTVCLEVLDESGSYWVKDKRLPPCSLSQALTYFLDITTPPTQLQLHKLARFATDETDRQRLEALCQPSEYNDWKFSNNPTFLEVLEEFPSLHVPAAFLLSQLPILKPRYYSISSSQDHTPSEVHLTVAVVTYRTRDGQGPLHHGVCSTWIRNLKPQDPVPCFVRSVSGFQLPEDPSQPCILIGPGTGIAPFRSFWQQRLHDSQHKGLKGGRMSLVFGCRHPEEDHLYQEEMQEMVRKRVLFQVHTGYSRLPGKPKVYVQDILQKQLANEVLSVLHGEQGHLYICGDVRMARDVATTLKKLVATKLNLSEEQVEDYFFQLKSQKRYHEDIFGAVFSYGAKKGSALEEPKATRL
Method in brief: (§2)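 RAW 264.7 cells cultured 24 h at 37°C, then given serially diluted compounds for 15 min before LPS (1 μg/mL) for 20 h. Nitrite in the medium measured with Griess reagent at 540 nm against a sodium nitrite standard curve. Cytotoxicity checked by SRB under the same conditions.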

[5] = target: NAD(P)H dehydrogenase [quinone] 1 (Mus musculus) (UniProt Q64669); assay: Induction of quinone reductase 1 activity in mouse Hepa-1c1c7 cells assessed as cell survival at 50 uM by MTT assay relative to control; format: cell-based
HEK293 [6] = assay: Inhibition of TNF-alpha-induced NFkappaB activation in human HEK293 cells assessed as cell survival at 50 uM after 6 hrs by luciferase assay relative to control; format: cell-based
[7] = target: NAD(P)H dehydrogenase [quinone] 1 (Mus musculus) (UniProt Q64669); assay: Induction of quinone reductase 1 in mouse Hepa 1c1c7 cells assessed as concentration of compound required to double enzyme activity by MTT assay; format: cell-based
Method in brief: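 Dose-response in Hepa 1c1c7 cells, run for substances with induction ratio >2 at 50 μM. QR1 activity measured as menadiol-mediated, NADPH-dependent MTT reduction to formazan, normalised to crystal violet protein content. CD is the concentration that doubles specific activity relative to DMSO control.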

HEK293 [8] = assay: Inhibition of TNF-alpha-induced NFkappaB activation in human HEK293 cells at 50 uM after 6 hrs by luciferase assay relative to control; format: cell-based; method in brief: as §1
[9] = target: T2, Nitric oxide synthase, inducible (Mus musculus); assay: Inhibition of iNOS-mediated nitric oxide production in LPS-stimulated mouse RAW 264.7 cells assessed as cell survival at 50 uM pretreated 15 mins before LPS challenge measured after 20 hrs relative to control; format: cell-based
Method in brief: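 RAW 264.7 cells were incubated at 37°C, 5% CO2 for 24 h. They were then exposed to compound for 15 min before LPS (1 μg/mL) was added for 20 h. Cytotoxicity was measured by SRB staining under the same conditions. Survival is expressed as % relative to vehicle-treated controls at 50 μM.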

[10] = target: T3, Nitric oxide synthase, inducible (Mus musculus, UniProt P29477); assay: Inhibition of iNOS-mediated nitric oxide production in LPS-stimulated mouse RAW 264.7 cells pretreated 15 mins before LPS challenge measured after 20 hrs relative to control; format: cell-based; method in brief: as §2
T3 sequence (P29477 whole entry): T2 sequence (whole entry)

MCF7 [11] = assay: Antiproliferative activity against human MCF7 cells after 72 hrs by SRB assay; format: functional, cell-based; settings: MCF7, 72 h
Method in brief: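 MCF7 cells, 1 × 10^4 per well, plated directly onto compounds and incubated 72 h at 37°C, 5% CO2. Fixed with 10% TCA, stained with 0.4% SRB in 1% acetic acid. Bound dye dissolved in 10 mM Tris pH 10.0, absorbance read at 515 nm. Survival expressed relative to DMSO-treated controls.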

Chain of NAD(P)H dehydrogenase [quinone] 1 (Mus musculus) (Q64669 whole entry): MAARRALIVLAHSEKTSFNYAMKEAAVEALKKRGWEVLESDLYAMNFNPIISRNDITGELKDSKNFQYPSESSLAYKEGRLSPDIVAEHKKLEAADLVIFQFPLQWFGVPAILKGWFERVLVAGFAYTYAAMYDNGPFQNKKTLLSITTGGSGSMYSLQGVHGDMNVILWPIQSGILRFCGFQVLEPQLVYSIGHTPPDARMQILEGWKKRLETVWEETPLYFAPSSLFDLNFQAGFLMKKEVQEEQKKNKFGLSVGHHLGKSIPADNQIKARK

SMILES: CCCCCNC(=O)N1Cc2[nH]c3ccccc3c2C[C@@H]1C(=O)OC
- inhibition at 50 µM (Aromatase): 11.1%
- viability at 50 µM (MCF7 [1]): 50.5%
- Ratio [2]: 4.3
- IC50 [3]: 15.9 µM
- inhibition [4]: 36.2%
- Survival [5]: 12.7%
- Survival (HEK293 [6]): 140%
- CD [7]: 0.2 µM
- inhibition (HEK293 [8]): 62.1%
- Survival [9]: 90.5%

SMILES: COC(=O)[C@H]1Cc2c([nH]c3ccccc23)CN1C(=O)NC(C)C
- inhibition at 50 µM (Aromatase): 32.6%
- viability at 50 µM (MCF7 [1]): 66.1%
- Ratio [2]: 2.7
- IC50 [3]: 21.2 µM
- inhibition [4]: 16.2%
- Survival [5]: 77%
- Survival (HEK293 [6]): 143%
- CD [7]: 8.6 µM
- inhibition (HEK293 [8]): 73.7%
- Survival [9]: 89.4%

SMILES: COC(=O)[C@H]1Cc2c([nH]c3ccccc23)CN1Cc1ccccc1
- inhibition at 50 µM (Aromatase): 38.4%
- IC50 [10]: 32.9 µM
- Ratio [2]: 1.2
- IC50 [3]: 44.2 µM
- inhibition [4]: 74.7%
- Survival [5]: 96.8%
- Survival (HEK293 [6]): 77.1%
- inhibition (HEK293 [8]): 54.4%
- Survival [9]: 81.2%

SMILES: COC(=O)[C@H]1Cc2c([nH]c3ccccc23)CN1S(=O)(=O)c1ccc(Br)cc1
- inhibition at 50 µM (Aromatase): 35.5%
- IC50 (MCF7 [11]): 42.1 µM
- viability at 50 µM (MCF7 [1]): 30.6%
- Ratio [2]: 2.1
- inhibition [4]: 3.8%
- Survival [5]: 83.7%
- Survival (HEK293 [6]): 154%
- CD [7]: 29.7 µM
- inhibition (HEK293 [8]): 43.7%
- Survival [9]: 89.7%

SMILES: COC(=O)[C@@H]1Cc2c([nH]c3ccccc23)CN1C(=O)NC1CCCCC1
- inhibition at 50 µM (Aromatase): 33%
- IC50 [10]: 41.1 µM
- IC50 (MCF7 [11]): 35.8 µM
- viability at 50 µM (MCF7 [1]): 26.3%
- Ratio [2]: 1.1
- inhibition [4]: 53.8%
- Survival [5]: 71.5%
- Survival (HEK293 [6]): 111%
- inhibition (HEK293 [8]): 44.7%
- Survival [9]: 79%

SMILES: COC(=O)[C@H]1Cc2c([nH]c3ccccc23)CN1C(=O)NC12CC3CC(CC(C3)C1)C2
- inhibition at 50 µM (Aromatase): 39.9%
- IC50 [10]: 11.7 µM
- IC50 (MCF7 [11]): 14.7 µM
- viability at 50 µM (MCF7 [1]): 9.9%
- Ratio [2]: 0.4
- inhibition [4]: 64.7%
- Survival [5]: 30.6%
- Survival (HEK293 [6]): 110%
- inhibition (HEK293 [8]): 36.5%
- Survival [9]: 63.2%

SMILES: COC(=O)[C@@H]1Cc2c([nH]c3ccccc23)CN1
- inhibition at 50 µM (Aromatase): 18.3%
- Ratio [2]: 1.1
- IC50 [3]: 38.9 µM
- inhibition [4]: 12.5%
- Survival [5]: 125%
- Survival (HEK293 [6]): 38.6%
- inhibition (HEK293 [8]): 58.3%
- Survival [9]: 104%

SMILES: COC(=O)[C@@H]1Cc2c([nH]c3ccccc23)CN1Cc1ccccc1
- inhibition at 50 µM (Aromatase): 31.5%
- IC50 [10]: 32 µM
- Ratio [2]: 1.6
- IC50 [3]: 30.7 µM
- inhibition [4]: 68.2%
- Survival [5]: 100%
- Survival (HEK293 [6]): 28.8%
- inhibition (HEK293 [8]): 60.4%
- Survival [9]: 85.9%

SMILES: COC(=O)[C@H]1Cc2c([nH]c3ccccc23)CN1C(=O)NC1CCCCC1
- inhibition at 50 µM (Aromatase): 24.4%
- IC50 [10]: 41.6 µM
- IC50 (MCF7 [11]): 18.4 µM
- viability at 50 µM (MCF7 [1]): 5.3%
- Ratio [2]: 1
- inhibition [4]: 55%
- Survival [5]: 71.8%
- Survival (HEK293 [6]): 101%
- inhibition (HEK293 [8]): 20.9%
- Survival [9]: 83.8%

SMILES: CC[C@@]1(O)C(=O)OCc2c1cc1n(c2=O)Cc2cc3ccccc3nc2-1 [CAMPTOTHECIN]
- IC50 (MCF7 [11]): 0.056 µM

SMILES: O=C(O)[C@@H]1Cc2c([nH]c3ccccc23)CN1Cc1ccccc1
- inhibition at 50 µM (Aromatase): 28%
- Ratio [2]: 2.4
- IC50 [3]: 21.4 µM
- inhibition [4]: 6.9%
- Survival [5]: 105%
- Survival (HEK293 [6]): 49.1%
- CD [7]: 8.1 µM
- inhibition (HEK293 [8]): 59.5%
- Survival [9]: 119%
